Activity calls are given as the source filed them. The calls are words filed in the database; no cut-off is given here.
Tests used:
[1] = tested on: Rattus norvegicus; assay: Antidyslipidemic activity in Charles foster rat assessed as decrease in triton WR-1339-induced phospholipid level in plasma at 50 mg/kg, po after 18 hrs relative to triton-treated rat; format: functional; design: scale not given: the % may be the effect or the level left
Procedure, shortened: (§1)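 Male adult Charles Foster rats (200–225 g), six per group. Triton WR-1339 400 mg/kg i.p., with test agent given orally at the same time as a gum acacia suspension in water; food withdrawn. Controls received vehicle. At 18 h, retro-orbital EDTA blood taken and centrifuged 2500 × g for 10 min at 4 °C. Plasma diluted 1:3 in saline; TC, PL and TG read enzymatically on an autoanalyzer. Percent change against triton group.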

[2] = tested on: Rattus norvegicus; assay: Antidyslipidemic activity in Charles foster rat assessed as decrease in triton WR-1339-induced total cholesterol level in plasma at 200 mg/kg, po after 18 hrs relative to triton-treated rat; format: functional; design: scale not given: the % may be the effect or the level left; procedure, shortened: as §1
[3] = tested on: Rattus norvegicus; assay: Antidyslipidemic activity in Charles foster rat assessed as decrease in triton WR-1339-induced phospholipid level in plasma at 100 mg/kg, po after 18 hrs relative to triton-treated rat; format: functional; design: scale not given: the % may be the effect or the level left; procedure, shortened: as §1
[4] = tested on: Rattus norvegicus; assay: Antidyslipidemic activity in Charles foster rat assessed as decrease in triton WR-1339-induced total cholesterol level in plasma at 150 mg/kg, po after 18 hrs relative to triton-treated rat; format: functional; design: scale not given: the % may be the effect or the level left; procedure, shortened: as §1
[5] = Antioxidant activity assessed as reduction of microsomal lipid per-oxidation level by measuring formation of malondialdehyde at 200 ug/ml after 90 mins by spectrophotometric analysis relative to control; format: functional; design: scale not given: the % may be the effect or the level left
[6] = tested on: Rattus norvegicus; assay: Antidyslipidemic activity in Charles foster rat assessed as decrease in triton WR-1339-induced phospholipid level in plasma at 200 mg/kg, po after 18 hrs relative to triton-treated rat; format: functional; design: scale not given: the % may be the effect or the level left; procedure, shortened: as §1
[7] = Antioxidant activity assessed as decrease in superoxide anions level by measuring formation of formazone at 200 ug/ml after 30 mins by spectrophotometric analysis relative to control; format: functional; design: scale not given: the % may be the effect or the level left
Procedure, shortened: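 Superoxide made enzymatically with xanthine ([…]), xanthine oxidase (0.04 U) and nitroblue tetrazolium (320 µM) in 100 mM phosphate buffer pH 8.2. Compound at 200 µg/mL, sonicated in buffer. Incubated 37 °C for 30 min, stopped with glacial acetic acid, formazan read spectrophotometrically. Allopurinol as standard.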

[8] = tested on: Rattus norvegicus; assay: Antidyslipidemic activity in Charles foster rat assessed as decrease in triton WR-1339-induced VLDL cholesterol level in plasma at 100 mg/kg, po after 18 hrs by poly anionic precipitation method relative to triton-treated rat; format: functional, organism-based; design: dose 100 mg/kg
Procedure, shortened: (§2)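 Male adult Charles Foster rats (200–225 g), 6/group. Triton WR-1339 400 mg/kg i.p.; test agent in gum acacia suspension in water given orally together with triton, diet withdrawn. After 18 h, blood drawn from retro-orbital sinus into EDTA tubes under thiopentone anaesthesia. Plasma split into VLDL, LDL and HDL by polyanionic precipitation, then cholesterol measured. Mean ± SD.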

[9] = tested on: Rattus norvegicus; assay: Antidyslipidemic activity in Charles foster rat assessed as decrease in triton WR-1339-induced phospholipid level in plasma at 25 mg/kg, po after 18 hrs relative to triton-treated rat; format: functional; design: scale not given: the % may be the effect or the level left; procedure, shortened: as §1
[10] = tested on: Rattus norvegicus; assay: Antidyslipidemic activity in Charles foster rat assessed as decrease in triton WR-1339-induced LDL cholesterol level in plasma at 100 mg/kg, po after 18 hrs by poly anionic precipitation method relative to triton-treated rat; format: functional, organism-based; design: dose 100 mg/kg; procedure, shortened: as §2
[11] = tested on: Rattus norvegicus; assay: Antidyslipidemic activity in Charles foster rat assessed as decrease in triton WR-1339-induced triglyceride level in plasma at 25 mg/kg, po after 18 hrs relative to triton-treated rat; format: functional; design: scale not given: the % may be the effect or the level left; procedure, shortened: as §1
[12] = tested on: Rattus norvegicus; assay: Antidyslipidemic activity in Charles foster rat assessed as increase in triton WR-1339-reduced HDL cholesterol level in plasma at 100 mg/kg, po after 18 hrs by poly anionic precipitation method relative to triton-treated rat; format: functional, organism-based; design: dose 100 mg/kg; procedure, shortened: as §2
[13] = tested on: Rattus norvegicus; assay: Antidyslipidemic activity in Charles foster rat assessed as decrease in triton WR-1339-induced triglyceride level in plasma at 150 mg/kg, po after 18 hrs relative to triton-treated rat; format: functional; design: scale not given: the % may be the effect or the level left; procedure, shortened: as §1
[14] = tested on: Rattus norvegicus; assay: Antidyslipidemic activity in Charles foster rat assessed as increase in triton WR-1339-reduced post heparin lipolytic activity level in plasma at 100 mg/kg, po after 18 hrs by spectrophotometric analysis relative to triton-treated rat; format: functional; design: scale not given: the % may be the effect or the level left
Procedure, shortened: (§3)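 Triton WR-1339 hyperlipidemia in male Charles Foster rats: 400 mg/kg i.p. plus oral dose in gum acacia vehicle, fasted, 6 rats/group. Plasma taken 18 h later from retro-orbital blood. Post-heparin lipolytic activity measured spectrophotometrically as nmol free fatty acids formed/h/ml plasma. Percent change against triton-only rats; mean ± SD.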

[15] = tested on: Rattus norvegicus; assay: Antidyslipidemic activity in Charles foster rat assessed as decrease in triton WR-1339-induced triglyceride level in plasma at 200 mg/kg, po after 18 hrs relative to triton-treated rat; format: functional; design: scale not given: the % may be the effect or the level left; procedure, shortened: as §1
[16] = tested on: Rattus norvegicus; assay: Antidyslipidemic activity in Charles foster rat assessed as decrease in triton WR-1339-induced total cholesterol level in plasma at 100 mg/kg, po after 18 hrs relative to triton-treated rat; format: functional; design: scale not given: the % may be the effect or the level left; procedure, shortened: as §1
[17] = Antioxidant activity assessed as decrease in hydroxyl radicals level by measuring formation of malondialdehyde at 200 ug/ml after 90 mins by spectrophotometric analysis relative to control; format: functional; design: scale not given: the % may be the effect or the level left
Procedure, shortened: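 Hydroxyl radicals generated without enzyme from deoxyribose 2.8 mM, FeSO4·7H2O 2 mM, sodium ascorbate 2.0 mM and H2O2 2.8 mM in 50 mM KH2PO4 pH 7.4. Compound at 200 µg/mL. Incubated 37 °C for 90 min. Mannitol as standard.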

[18] = tested on: Rattus norvegicus; assay: Antidyslipidemic activity in Charles foster rat assessed as increase in triton WR-1339-reduced post heparin lipolytic activity level in plasma at 50 mg/kg, po after 18 hrs by spectrophotometric analysis relative to triton-treated rat; format: functional; design: scale not given: the % may be the effect or the level left; procedure, shortened: as §3
[19] = tested on: Rattus norvegicus; assay: Antidyslipidemic activity in Charles foster rat assessed as decrease in triton WR-1339-induced triglyceride level in plasma at 100 mg/kg, po after 18 hrs relative to triton-treated rat; format: functional; design: scale not given: the % may be the effect or the level left; procedure, shortened: as §1
[20] = Antioxidant activity assessed as reduction of LDL-oxidation at 200 ug/ml after 1 hr by TBARS assay in presence of Cu 2+ relative to control; format: functional; design: scale not given: the % may be the effect or the level left; settings: in the assay text read “after 16 hr” for “after 1 hr”
Procedure, shortened: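 LDL obtained by ultracentrifugation of serum from overnight-fasted normolipemic donors, dialyzed against 150 mM NaCl with 0.02% EDTA under N2, purity checked by PAGE. LDL 0.71 mg with CuCl2·2H2O 10 µM, compound at 200 µg/mL, in 50 mM PBS pH 7.4 for 16 h at 37 °C. Lipid peroxides read as TBARS after heating with SDS, acetic acid and 0.8% TBA for 1 h in boiling water.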

[21] = tested on: Rattus norvegicus; assay: Antidyslipidemic activity in Charles foster rat assessed as increase in triton WR-1339-reduced post heparin lipolytic activity level in plasma at 25 mg/kg, po after 18 hrs by spectrophotometric analysis relative to triton-treated rat; format: functional; design: scale not given: the % may be the effect or the level left; procedure, shortened: as §3
[22] = tested on: Rattus norvegicus; assay: Antidyslipidemic activity in Charles foster rat assessed as increase in triton WR-1339-reduced lipoprotein lipase level in liver at 100 mg/kg, po relative to triton-treated rat; format: functional, organism-based; design: dose 100 mg/kg
Procedure, shortened: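 Rats given triton WR-1339 (400 mg/kg i.p.) with oral test agent in gum acacia, 6 per group. Liver homogenized 10% w/v in cold 100 mM phosphate buffer pH 7.2 and assayed for total lipoprotein lipase lipolytic activity. Mean ± SD.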

[23] = tested on: Rattus norvegicus; assay: Antidyslipidemic activity in Charles foster rat assessed as increase in triton WR-1339-reduced post heparin lipolytic activity level in plasma at 200 mg/kg, po after 18 hrs by spectrophotometric analysis relative to triton-treated rat; format: functional; design: scale not given: the % may be the effect or the level left; procedure, shortened: as §3
[24] = tested on: Rattus norvegicus; assay: Antidyslipidemic activity in Charles foster rat assessed as decrease in triton WR-1339-induced total cholesterol level in plasma at 50 mg/kg, po after 18 hrs relative to triton-treated rat; format: functional; design: scale not given: the % may be the effect or the level left; procedure, shortened: as §1
[25] = tested on: Rattus norvegicus; assay: Antidyslipidemic activity in Charles foster rat assessed as decrease in triton WR-1339-induced triglyceride level in plasma at 50 mg/kg, po after 18 hrs relative to triton-treated rat; format: functional; design: scale not given: the % may be the effect or the level left; procedure, shortened: as §1
[26] = tested on: Rattus norvegicus; assay: Antidyslipidemic activity in Charles foster rat assessed as increase in triton WR-1339-reduced post heparin lipolytic activity level in plasma at 150 mg/kg, po after 18 hrs by spectrophotometric analysis relative to triton-treated rat; format: functional; design: scale not given: the % may be the effect or the level left; procedure, shortened: as §3
[27] = tested on: Rattus norvegicus; assay: Antidyslipidemic activity in Charles foster rat assessed as decrease in triton WR-1339-induced total cholesterol level in plasma at 25 mg/kg, po after 18 hrs relative to triton-treated rat; format: functional; design: scale not given: the % may be the effect or the level left; procedure, shortened: as §1
[28] = tested on: Rattus norvegicus; assay: Antidyslipidemic activity in Charles foster rat assessed as decrease in triton WR-1339-induced phospholipid level in plasma at 150 mg/kg, po after 18 hrs relative to triton-treated rat; format: functional; design: scale not given: the % may be the effect or the level left; procedure, shortened: as §1

| SMILES | Activity [1] | Activity [2] | Activity [3] | Activity [4] | Activity [5] | Activity [6] | Activity [7] | Activity [8] | Activity [9] | Activity [10] | Activity [11] | Activity [12] | Activity [13] | Activity [14] | Activity [15] | Activity [16] | Activity [17] | Activity [18] | Activity [19] | Activity [20] | other results |
| --- | --- | --- | --- | --- | --- | --- | --- | --- | --- | --- | --- | --- | --- | --- | --- | --- | --- | --- | --- | --- | --- |
| C=C1CC[C@@H]2[C@](C)(CO)[C@H](O)CC[C@@]2(C)[C@@H]1C/C=C1/C(=O)OC[C@H]1O [ANDROGRAPHOLIDE] | 20% | 29% | 26% | 29% | 38% | 30% | 33% | Active | 12% | Active | 15% | Active | 30% | 16% | 30% | 27% | 36% | 13% | 28% | 45% | Activity [21]: 10%; Activity [22]: Active; Activity [23]: 18%; Activity [24]: 21%; Activity [25]: 21%; Activity [26]: 18%; Activity [27]: 14%; Activity [28]: 29% |
| C=C1CC[C@@H]2[C@](C)(COS(=O)(=O)c3ccc(C)cc3)[C@H](O)CC[C@@]2(C)[C@@H]1C/C=C1/C(=O)OC[C@H]1O | 22% | 34% | 37% | 34% | 40% | 40% | 41% | Active | 15% | Active | 14% | Active | 37% | 18% | 37% | 33% | 46% | 13% | 35% | 55% | Activity [21]: 10%; Activity [22]: Active; Activity [23]: 18%; Activity [24]: 22%; Activity [25]: 20%; Activity [26]: 18%; Activity [27]: 16%; Activity [28]: 39% |

From ChEMBL document CHEMBL2434829, “Synthesis of new andrographolide derivatives and evaluation of their antidyslipidemic, LDL-oxidation and antioxidant activity” (2013)
